Columns and labels:
[1] = Solubility of the compound in 25% DMSO; type: physicochemical
[2] = biological target: T1, Fe(3+)-Zn(2+) purple acid phosphatase (Phaseolus vulgaris) (UniProt P80366); test: Competitive inhibition of red kidney bean PAP using varying levels of pNPP as substrate measured at pH 6.2 by UV-vis spectrophotometric analysis
T1 sequence (whole entry): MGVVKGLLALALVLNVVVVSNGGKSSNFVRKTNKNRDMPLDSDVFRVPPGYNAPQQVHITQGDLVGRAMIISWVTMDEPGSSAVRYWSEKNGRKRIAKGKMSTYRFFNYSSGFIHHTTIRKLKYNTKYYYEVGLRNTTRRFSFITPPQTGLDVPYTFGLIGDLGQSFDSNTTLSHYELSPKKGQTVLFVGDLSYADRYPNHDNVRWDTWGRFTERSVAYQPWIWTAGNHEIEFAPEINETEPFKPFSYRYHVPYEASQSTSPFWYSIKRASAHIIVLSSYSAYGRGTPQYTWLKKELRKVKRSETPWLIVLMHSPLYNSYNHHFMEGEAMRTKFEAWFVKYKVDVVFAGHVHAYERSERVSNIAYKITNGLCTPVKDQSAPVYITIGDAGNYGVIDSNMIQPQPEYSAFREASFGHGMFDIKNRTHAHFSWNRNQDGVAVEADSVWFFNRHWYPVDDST
Summary of the method: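 Red kidney bean PAP (rkbPAP), purified, at 8.4 nM. p-NPP 1–15 mM in 0.1 M MES pH 6.2 with 25% DMSO, 25 °C. p-Nitrophenol formation followed at 405 nm (Δε 1834.4 mol−1 L cm−1). Inhibitor concentration varied; competitive constant Kic from non-linear regression using a general inhibition equation.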

Sus scrofa = organism: Sus scrofa; test: Competitive inhibition of pig PAP using varying levels of pNPP as substrate measured at pH 4.9 by UV-vis spectrophotometric analysis
Summary of the method: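 Purified pig PAP, first reduced to the FeIII-FeII form (0.77 mM β-mercaptoethanol, 10 min, 37 °C), at 8.4 nM. p-NPP 1–15 mM in 0.1 M acetate pH 4.9 with 25% DMSO, 25 °C. p-Nitrophenol formation read at 405 nm (Δε 342.9 mol−1 L cm−1). Inhibitor concentration varied; Kic fitted by non-linear regression to a general inhibition equation.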

[3] = Inhibition of human PAP assessed as dephosphorylation of 4-methylumbelliferyl phosphate to 4-methylumbelliferone using 4-methylumbelliferyl phosphate as substrate measured for 15 mins by micro-fluorescence detector method

Row | SMILES | solubility [1] | Kic [2] | Kic (Sus scrofa) | IC50 [3]
1 | CCCCCCCCCCCCCCOC(c1cccc2ccccc12)P(=O)(O)O (racemic) | Soluble | 0.2 µM | 1.1 µM | 
2 | CCCCCCCCCCCCCCCCCCCCOC(c1cccc2ccccc12)P(=O)(O)O (racemic) | Soluble | 0.8 µM | 4.4 µM | 
3 | CCCCCCCCCCCCCCCCCCOC(c1cccc2ccccc12)P(=O)(O)O (racemic) | Soluble | 0.5 µM | 0.2 µM | 
4 | CCCCCCCCCCCCOC(c1cccc2ccccc12)P(=O)(O)O (racemic) | Soluble | 4.5 µM | 0.7 µM | 
5 | O=C(c1ccccc1)C(C(=O)c1ccccc1)(c1cccc2ccccc12)P(=O)(O)O |  |  |  | 1.4 µM
6 | CCCCCCCCCCCCCCCCCCCCCCOC(c1cccc2ccccc12)P(=O)(O)O (racemic) | Soluble | 14 µM | 62 µM | 
7 | CCCCCCCCCCCCCCCCOC(c1cccc2ccccc12)P(=O)(O)O (racemic) | Soluble | 0.4 µM | 0.6 µM | 
